Test results from paper PMC6282775 (Journal of Clinical Pharmacology, 2018).

Experiments:
[1] = Unbound fraction; type: in vivo, human; settings: for fraction unbound: human, plasma, oral, 300 mg, median value of individual mean fu%, plasma 6 and 12 hours postdose; for GMR of unbound AUC0‐∞ / GMR of unbound Cmax: single 300-mg dose of alectinib
How it was run: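 Single oral 300 mg dose given 30 min after the start of a standard ~514 kcal meal, after a ≥10 h fast. Plasma taken 6 and 12 h postdose was dialyzed in triplicate, and plasma and buffer were analysed by LC-MS/MS. Samples were spiked if levels were too low. fu% = unbound/total ×100, geometric mean of triplicates (outlier dropped if CV >45.0%). GMRs from ANOVA of log Cmax and AUC0‐∞, with matched controls as a random effect.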

[2] = tested on: CYP3A; settings: cited from earlier work
[3] = Clinical hepatic impairment study: total plasma PK of alectinib and M4; type: in vivo, human; settings: single 300-mg dose of alectinib
[4] = Safety evaluations in the clinical study; type: in vivo, human
How it was run: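 Open-label, multicenter, parallel-group study in healthy subjects and subjects with moderate (Child-Pugh B) or severe (Child-Pugh C) hepatic impairment. Subjects fasted at least 10 h, then took one oral 300-mg capsule dose of test compound with water 30 min after starting a standard meal. No food for 4 h. Adverse events, vital signs, clinical laboratory tests and ECGs were recorded, with follow-up 7–10 days after dosing.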

[5] = tested on: plasma proteins; settings: cited from earlier work
[6] = moderate hepatic impairment/matched healthy subjects
[7] = severe hepatic impairment/matched healthy subjects

CCc1cc2c(cc1N1CCC(N3CCOCC3)CC1)C(C)(C)c1[nH]c3cc(C#N)ccc3c1C2=O [Alectinib]
fraction unbound ([1]; healthy subjects matched for moderate): 0.00206 | fraction unbound ([1]; healthy subjects matched for severe): 0.0014 | fraction unbound ([1]; moderate hepatic impairment): 0.00229 | fraction unbound ([1]; severe hepatic impairment): 0.00179 | GMR of unbound AUC0‐∞ [1, 6]: 186% | GMR of unbound Cmax [1, 6]: 148% | GMR of unbound AUC0‐∞ [1, 7]: 285% | GMR of unbound Cmax [1, 7]: 130% | increase in exposure on coadministration of a potent CYP3A inhibitor [2]: 75% | GMR of total AUC0‐∞ [3, 6]: 160% | GMR of total Cmax [3, 6]: 128% | GMR of total AUC0‐∞ [3, 7]: 220% | GMR of total Cmax [3, 7]: 100% | changes in vital signs, laboratory values, or electrocardiogram measurements ([4]; single oral 300 mg, during the study): No clinically significant changes | tolerability ([4]; single oral dose of 300 mg, healthy subjects and subjects with moderate or severe hepatic impairment): well tolerated | protein binding in vitro [5]: ≥ 99%
